# Tb hexokinase – T. brucei hexokinase 1 inhibition | inhibition, % at 10 µM | actives 0.11% (n = 220,000) | recombinant TbHK1, G6PDH-coupled NADH A340 | AID 1430;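 active = inhibition of 50% or more in the single-dose primary screen; inactive = inhibition below 50%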
# S1P4 antag – blocks the human S1P4 receptor. inhibition, % at 4.98 µM. AID 1510. actives 0.26% (n = 220,000). S1P4-expressing cells, antagonist mode, reporter read-out; in the data active = inhibition above about 29%
# Target sequence (O95977 whole entry, looked up): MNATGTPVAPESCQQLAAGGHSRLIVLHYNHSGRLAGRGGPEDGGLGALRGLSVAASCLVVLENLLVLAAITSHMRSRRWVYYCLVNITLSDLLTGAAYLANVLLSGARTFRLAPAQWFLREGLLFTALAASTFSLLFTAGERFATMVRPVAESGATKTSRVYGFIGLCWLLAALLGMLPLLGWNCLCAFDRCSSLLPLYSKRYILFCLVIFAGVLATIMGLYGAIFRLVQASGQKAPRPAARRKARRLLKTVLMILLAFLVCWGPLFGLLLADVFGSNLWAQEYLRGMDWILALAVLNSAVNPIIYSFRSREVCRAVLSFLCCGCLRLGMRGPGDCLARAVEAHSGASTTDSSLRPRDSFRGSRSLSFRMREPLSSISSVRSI
# TNF necrop inh – blocks TNF-alpha induced death of Jurkat FADD-/- cells. Jurkat FADD-/- TNF necroptosis rescue, ATP luminescence, 24 h; 0 = TNF only, 100 = no-TNF cells. activation (protection from cell death), % at 10 µM. actives 0.068% (n = 220,000);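 active = activation, meaning protection from cell death, of at least 50% relative to plate controls; inactive = activation below 50%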;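 also: necroptosis triggered by 40 ng/mL TNF-alpha added together with compound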
# S1P4 ag – activates the human S1P4 receptor; O95977; S1P4-expressing cell line, agonist reporter assay; activation, % at 4.98 µM; actives 0.35% (n = 220,000); in the data active = activation above about 11%
# Dynein cargo inh – dynein cargo transport inhibition; 3617.4 mouse cells, GR-EGFP nuclear translocation imaging; test concentration mostly 20 µM; stimulated with dexamethasone, 1 µM; stronger effect = lower value; z-score, hits read low; AID 1381; actives 0.47% (n = 220,000);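 active = plate z-score of nuclear minus cytoplasmic receptor signal below a set negative limit, without overly bright fluorescence or cell loss, cut at about -3.5 in these data, passing the limit was not always enough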;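 also: z-score of nuclear minus cytoplasmic ring GR-EGFP intensity difference per well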
#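 Also added: dexamethasone, 1.0 µM final. Medium: tet-free, stripped-serum medium. Detection: fixed, Hoechst-stained cells imaged at 10x for EGFP. Read-out: nuclear-to-cytoplasmic GR-EGFP distribution per well. Times: induction 48 h, compound 1 h, agonist 30 min.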
# zVAD death inh – blocks zVAD induced death of L929 cells | L929 zVAD necroptosis rescue, ATP luminescence, 24 h; with zVAD 60 µM | viability rescue, % at 10 µM | actives 0.38% (n = 220,000) | AID 1377;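 active = activation, scaled between plate controls, above about 75%, limit read from the data; inactive = activation under that limit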
# zVAD death conf – confirmed blocker of zVAD induced death in L929 cells; shares compounds with zVAD death inh; L929 zVAD-induced necroptosis rescue, ATP luminescence, 24 h; activation (protection from necroptosis), % at 10 µM; actives 16% (n = 760); AID 463117;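 active = mean protection from necroptosis of at least 50% over duplicate tests; inactive = mean protection below 50%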
# Numbers stand for hits; i = inactive; nt = no result shown; ! = not active in a repeat. This is a sample that favours compounds with a hit; in the whole collection about 1.5% have one here.
SMILES,Tb hexokinase,S1P4 antag,TNF necrop inh,S1P4 ag,Dynein cargo inh,zVAD death inh,zVAD death conf
COc1ccc(/C=C/c2nc(-c3ccccc3O)n[nH]2)cc1OC,i,i,i,i,i,81.3,i
COc1cc(OC)c(NC(=O)/C=C/C(=O)O)cc1Cl,i,i,i,i,i,i,nt
COc1ccc(Cn2ccnc2)cc1Br,i,i,i,i,i,i,nt
O=c1oc2ccccc2nc1/C=C(O)/C=C/c1ccc(F)cc1,i,i,i,i,i,i,nt
COc1ccc(-c2nnc3sc(C4CCCCC4)nn23)cc1OC,i,i,i,i,i,76.1,i
Cc1ccc(S(=O)(=O)N(C)C)cc1NC(=O)CSc1nnnn1-c1ccc(O)cc1,i,i,i,i,i,i,nt
O=C(O)C(Cc1c[nH]c2ccccc12)NS(=O)(=O)c1ccc(Cl)cc1 (configuration not stated),i,i,i,i,i,i,nt
O=C(Nc1nccs1)c1ccc(S(=O)(=O)NCc2cccs2)cc1,i,i,i,i,i,100,85
CC(=O)C(=Cc1ccc(C(=O)O)cc1)C(C)=O,i,i,i,i,i,i,nt
C(=N\Nc1ncnc2nc[nH]c12)/c1cccs1,i,i,i,i,i,77.4,i
Cc1ccc(NC(=O)CN2C(=O)S/C(=C/c3ccc(O)c([N+](=O)[O-])c3)C2=O)cc1C,i,i,i,i,i,85.7,i
COC(=O)c1ccccc1NC(=O)Nc1ccc(Br)cn1,i,i,i,i,i,i,nt
CCOc1ccc(/C=N/Nc2ccccn2)cc1,i,i,i,i,i,78,i
CCN(CC(=O)NC(C)(C)C)C(=O)CCl,i,i,i,i,i,i,nt
CC(=O)Nc1ccc(Sc2ncccc2C(=O)Nc2ccc(OC(F)(F)F)cc2)cn1,i,i,i,i,i,79.5,77.0
CCOc1ccccc1NC(=O)Nc1cnccn1,i,i,i,i,i,80.3,i
O=C(Nc1ccccc1)Nc1ccccn1,i,i,i,i,i,76.6!,i
CC(=O)Nc1cc(-c2ccc(Cl)cc2)[nH]n1,i,i,i,i,i,87,i
O=c1oc2ccccc2nc1/C=C(O)/C=C\c1ccccc1,i,i,i,i,i,78,i
Cc1ccc(S(=O)(=O)N2CCOCC2)c2nsnc12,i,i,i,i,i,i,nt
CCOC(=O)c1c(NC(=O)N/N=C/c2ccc(O)c(OC)c2)sc(C(C)=O)c1C,i,i,i,i,i,78,i
COc1ccccc1OS(=O)(=O)c1ccc(NC(C)=O)cc1,i,i,i,i,i,i,nt
NS(=O)(=O)c1cccc(NC(=O)Cn2cc(C(F)(F)F)cc(Cl)c2=O)c1,i,i,i,i,i,i,nt
CN(c1ccc(C(=O)Nc2nccs2)cc1)S(=O)(=O)c1ccccc1,i,i,i,i,i,89,86
COc1cc(/C=N/NC(=O)C2CCN(CC(O)COCc3ccccc3)CC2)ccc1O (configuration not stated),i,i,i,i,i,i,nt
SMILES,Tb hexokinase,S1P4 antag,TNF necrop inh,S1P4 ag,Dynein cargo inh,zVAD death inh,zVAD death conf
COc1ccccc1CNC(=O)C(=O)NCC(c1ccco1)N1CCOCC1 (configuration not stated),i,i,i,i,i,i,nt
CCOC(=O)c1ccc(NC(=O)Nc2ccn(C)n2)cc1,i,i,i,i,i,86,i
CCS(=O)(=O)c1nc2ccccc2n1Cc1ccccn1,i,i,i,i,i,i,nt
O=C(Nc1ccc(Cl)cc1)N1CCN(c2ccccc2)CC1,i,i,i,i,i,i,nt
Cc1cc(C(=O)COC(=O)c2ccc(O)cc2)c(C)n1Cc1ccco1,i,i,i,i,i,75.3,i
Nc1ccccc1C(=O)Nc1nccs1,i,i,i,i,i,91,i
CCc1ccc(NC(=O)Nc2ccc3c(c2)N(C)C(=O)CS3)cc1,i,i,i,i,i,99.1,i
Cc1cnc(N)c2c(=O)oc3ccccc3c12,i,i,i,i,i,84,i
O=c1[nH][nH]c(-c2ccccc2)c1C=Nc1ccc(OC(F)(F)F)cc1,i,i,i,i,i,i,nt
N#Cc1cc(Cl)c(N2CCOCC2)cc1C#N,i,i,i,i,i,i,nt
CC(C)C(=O)N1CCC2(CC1)Oc1ccc(Cl)cc1C(=O)C21CC(c2cccnc2)=NO1 (configuration not stated),i,nt,i,nt,i,i,nt
O=C(NCCN1C(=O)C2C3C=CC(C3)C2C1=O)Nc1ccc(Br)cc1 (configuration not stated),i,i,i,i,i,76,i
O=C(Nc1ccc(Cl)cc1)Nc1cnccn1,i,i,i,i,i,76.3,i
CCOC(CNC(=O)c1ccc2c(c1)ncn2-c1ccc(F)c(F)c1)OCC,i,i,i,i,i,77.9,i
O=[N+]([O-])c1ccc(/C=N/NC(=S)Nc2ccc(Cl)cc2Cl)s1,i,i,i,i,i,i,nt
c1cnc2ccc(C(c3nnnn3C3CCCCC3)N3CCN(C4CCCCC4)CC3)cc2c1 (configuration not stated),i,i,i,i,i,77.4,69.6
COC(CNC(=O)c1ccc2c(c1)ncn2-c1cccc(F)c1)OC,i,i,i,i,i,75.7,i
O=C(Nc1nc(-c2ccccn2)cs1)c1ccc(Cl)s1,i,i,i,i,i,i,nt
Cc1c(C(=O)NC(=S)Nc2ccc(N3CCOCC3)cc2)cccc1[N+](=O)[O-],i,i,i,i,i,i,nt
Cc1cc(-c2n[nH]c(=S)n2/N=C/C(Cl)=C/c2ccccc2)n[nH]1,i,i,i,i,i,83,i
Cc1nc2cc(-c3ccc(Cl)cc3)nn2c(C)c1CCC(=O)NC(C)c1ccc2c(c1)OCCO2 (configuration not stated),i,i,i,i,i,nt,nt
Cc1ccc(/C(O)=C/c2nc3ccccc3oc2=O)cc1,i,i,i,i,i,77,i
O=[N+]([O-])c1cc(-c2ncccn2)cs1,i,i,i,i,i,nt,nt
O=C(Nc1nccs1)c1ccc(S(=O)(=O)NCC2CCCCC2)cc1,i,i,i,i,i,123,52
Cc1ccc(CNC(=O)c2sc3nc4c(c(C(F)(F)F)c3c2N)CCC4)cc1,i,i,i,i,i,i,nt
O=C(CN1CCOCC1)Nc1nc2ccc(Br)cc2s1,i,i,i,i,i,77.0,i
Cc1noc(C)c1/C=N/Nc1ccccn1,i,i,i,i,i,82,73
COc1cc(C(=O)NCc2nnc(SCC(=O)Nc3cc(C)on3)o2)cc(OC)c1OC,i,i,i,i,i,i,nt

# Bioassay records as filed in PubChem BioAssay.
